Compound activity from PubChem.
OXTR agonist: agonists of human oxytocin receptor; CHO-OTR cells, Fluo-8 calcium fluorescence; normalized: DMSO 0%, oxytocin 100%; activation, % at 3 µM; actives 0.32% (n = 320,000); AID 2435;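 active = activation above the mean of all tested compounds plus 3 SD, cutoff set per screening run, cut at about 20% in these data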;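 note: peak over basal fluorescence ratio from a 100 s FLIPR kinetic read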
Target sequence (P30559 whole entry, looked up): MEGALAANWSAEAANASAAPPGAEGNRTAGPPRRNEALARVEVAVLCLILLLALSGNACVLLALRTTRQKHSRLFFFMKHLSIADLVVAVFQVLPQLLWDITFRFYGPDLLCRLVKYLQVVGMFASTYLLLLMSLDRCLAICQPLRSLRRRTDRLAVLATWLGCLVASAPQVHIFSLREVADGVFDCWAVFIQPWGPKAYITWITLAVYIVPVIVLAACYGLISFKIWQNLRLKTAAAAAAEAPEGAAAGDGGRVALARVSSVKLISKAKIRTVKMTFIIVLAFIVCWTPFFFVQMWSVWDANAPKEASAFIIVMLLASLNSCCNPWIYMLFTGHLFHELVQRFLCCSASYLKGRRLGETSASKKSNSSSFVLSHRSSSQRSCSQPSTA
TAAR1 antagonist: antagonists of human TAAR1; Q96RJ0; CHO RD-HGA16 TAAR1, Fluo-8 calcium fluorescence, antagonist; inhibition, % at 3 µM; actives 1.5% (n = 360,000); AID 624466;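 active = inhibition above a per-plate cutoff, the mean inhibition of test compounds on that plate plus 3 SD, cut at about 49% in these data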
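test system = CHO RD-HGA16 cells bearing hTAAR1 | replication = singlicate | controls = DMSO-only wells and EC80 β-PEA-stimulated wells | reagent = EC80 β-phenethylamine stimulus | read-out basis = percent inhibition of PEA-evoked calcium signal, max/basal emission ratio | schedule = seeding 17-24 h prior, 75-min 37 °C, 30-min RT dye loading | signal = kinetic Fluo-8 calcium fluorescence measurement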
V1aR counter: counter-screen for oxytocin receptor agonists: human V1a receptor agonists | activation, % at 3 µM | actives 0.25% (n = 320,000) | CHO-V1R cells, Fluo-8 calcium fluorescence, agonist mode; 0% DMSO, 100% 3 nM vasopressin;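 active = activation above the mean activation of all tested compounds plus 3 SD, per screening run, cut at about 20% in these data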;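 note: signal is peak over basal fluorescence ratio across a 100 second FLIPR read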
OXTR potentiator: potentiators of human oxytocin receptor; AID 2445; actives 0.061% (n = 320,000); CHO-OTR cells, Fluo-8 calcium fluorescence, potentiator mode; 0% = oxytocin EC15, 100% = EC100; P30559; activation, % at 3 µM;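 active = activation above that plate's cutoff, the mean activation of tested compounds plus 3 SD, cut at about 6.6% in these data, passing the limit was not always enough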
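test system = CHO-OTR cells, human receptor | compound = single-point 3.0 µM | schedule = 6 min compound pre-incubation at room temperature, 100 s kinetic read | signal = Fluo-8 no-wash calcium dye fluorescence, excitation 470-495 nm, emission 515-575 nm | repeats = single well per compound, singlicate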
TAAR1 agonist: human TAAR1 agonism | actives 0.99% (n = 360,000) | AID 624467 | CHO RD-HGA16 TAAR1, Fluo-8 calcium fluorescence; vehicle wells 0%, saturating PEA agonist 100% | activation, % at 3 µM;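 active = activation above the mean activation of all test compounds in the run plus 3 SD, cut at about 38% in these data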
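Test system: RD-HGA16 (CHO) cells co-expressing Gα16 and hTAAR1; dosing: one-point dosing at 3 µM (nominal); timing: 17-24 h seeding, 75 min 37 °C dye, 30 min RT; signal: kinetic Fluo-8 calcium fluorescence; read-out basis: % activation relative to PEA EC100 response; controls: DMSO and PEA EC100; replicates: n 1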
OXTR ag confirm: confirmation of human oxytocin receptor agonists. shares compounds with OXTR agonist. CHO-OTR cells, Fluo-8 calcium fluorescence, agonist. activation, % at 3 µM. actives 20% (n = 390). AID 434963;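 active = mean activation above about 20% derived from the earlier single-dose screen, limit read from the data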;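 note: peak over minimum fluorescence ratio per well during a 100 second FLIPR read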
V1R ag counter 3x: V1R agonism in triplicate, counter-screen for OXTR agonists; shares compounds with OXTR agonist; CHO-V1R cells, Fluo-8 calcium fluorescence, agonist; activation, % at 3 µM; actives 10% (n = 390); AID 434991;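 active = mean activation over triplicate exceeds the hit threshold set in the earlier primary screen, cut at about 20% in these data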;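 note: peak over basal fluorescence ratio within a 100 second read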
Numbers stand for hits; i = inactive; nt = not tested or not shown. Hits are enriched below; roughly 2.3% of the tested compounds scored in any of these assays.

SMILES	OXTR agonist	TAAR1 antagonist	V1aR counter	OXTR potentiator	TAAR1 agonist	OXTR ag confirm	V1R ag counter 3x
CCCc1nnc2c(N(C)S(=O)(=O)c3ccc(C)cc3)nc3ccccc3n12	i	i	i	i	i	nt	nt
Cc1nc(SCC(=O)Nc2c(C)nn(C)c2C)c2cnn(-c3ccccc3)c2n1	23	i	i	i	i	i	i
Cc1cc(C)nc(/N=C(\N)Nc2ccc(-c3ccccc3)cc2)n1	22.6	64.0	i	i	58.4	i	i
OC[C@@H]1CN(Cc2ccncc2)C[C@H](n2cnc3c(NCc4ccco4)ncnc32)O1	nt	i	nt	nt	i	nt	nt
CC(=O)c1cccc(NC(=O)Nc2ccccc2)c1	i	i	i	i	i	nt	nt
CC(C)(C)OC(=O)N(CCc1ccccc1)Cc1ccc(OCc2cccc(NC(=O)C3CCCC3)c2)cc1	nt	i	nt	nt	i	nt	nt
COc1cc(C(=O)NCc2cccnc2)ccc1OCC(=O)Nc1cccc(C(F)(F)F)c1	23	i	i	i	i	i	i
CC(C)Cn1c(N)c(C(=O)COC(=O)c2ccc3c(c2)OCCO3)c(=O)n(C)c1=O	20	i	i	i	i	i	i
COc1ccc(NS(=O)(=O)c2ccc(C(=O)N3CCN(c4ccc(F)cc4)CC3)cc2)cc1	22	i	i	i	i	i	i
Cc1ccccc1S(=O)(=O)N(C)C[C@H]1OCc2cnnn2CCCC(=O)N([C@H](C)CO)C[C@@H]1C	nt	i	nt	nt	i	nt	nt
CC(C)N(CCNCC(O)COc1ccc(C(C)(C)c2ccccc2)cc1)C(C)C (stereo not drawn)	22.6	i	i	i	i	i	i
CC(=O)Nc1ccc(OCC(O)Cn2c3ccccc3c3ccccc32)c(C)c1 (stereo not drawn)	22	65	i	i	i	i	i
Cc1c(C(=O)NCCSCc2cccc(C(F)(F)F)c2)cnn1-c1ccc(F)cc1	i	i	i	i	i	nt	nt
N#C/C(=C\c1ccc(N2CCOCC2)o1)C(=O)NCCc1ccccc1	21	i	i	i	41	23	46
CCOC(=O)c1c(CSc2ccc(CC)cc2)oc2ccc(O)c(CN(C)C)c12	25	i	i	i	i	i	i
CC(C)(C)N(NC(=O)Nc1ccc(Cl)c(Cl)c1)C(=O)c1ccccc1	20	i	i	i	i	i	i
CC(=O)c1ccc(OCC(O)COc2ccc(C(C)=O)cc2)cc1	i	i	i	i	i	nt	nt
C[C@H]1CC[C@H]2C(=O)N[C@H](Cc3ccccc3)C(=O)N2[C@@H]1c1ccccc1	30	nt	i	i	nt	i	i
CCCc1ccc(Oc2c(-c3ccc(O)c(C)c3O)n[nH]c2C)cc1	20	i	i	i	i	22	i
O=C(c1ccc(S(=O)(=O)Nc2ccc(F)cc2)cc1)N1CCN(c2ccccn2)CC1	21	i	i	i	i	i	i
CC1CC2OC2CC1COC(=O)C1CC2OC2CC1C (stereo not drawn)	nt	i	nt	nt	i	nt	nt
COC(=O)[C@]12C[C@H](CC(=O)NCc3ccc(C)o3)C(=O)N(CCC3=CCCCC3)C1=C[C@H](COCc1ccccc1)O[C@@H]2C	nt	i	nt	nt	i	nt	nt
CCOC(=O)c1cc(-c2ccccc2)nn1CC1CC(c2ccc(OC)cc2)=NO1 (stereo not drawn)	i	i	i	i	i	nt	nt
COc1ccc(/C=C(/NC(=O)c2ccccc2)C(=O)N2CCCC2)cc1OC	28	i	i	i	i	i	i
CCOC(=O)c1cc2n(c1/N=C/N(C)C)-c1ccccc1C2=O	24	i	i	i	i	26	33
COc1ccc(CCNC(=O)C2CCCCC2C(=O)O)cc1OC (stereo not drawn)	i	nt	i	i	nt	nt	nt
CC(O)c1nc2ccccc2n1CC(=O)Nc1ccc(F)cc1Cl (stereo not drawn)	i	i	i	i	i	nt	nt
CCCCCCCCNC(C)C(O)c1ccc(SC(C)C)cc1 (stereo not drawn)	22.8	i	i	i	i	i	i
Cc1c(O)c2c3c(cccc3c1O)C(=O)N(c1ccccc1)C2=O	24.2	i	i	i	i	29.4	34.6
